This note sets out measurements from ChEMBL document CHEMBL1141198, “Design and synthesis of tri-ring P3 benzamide-containing aminonitriles as potent, selective, orally effective inhibitors of cathepsin K” (J Med Chem, 2005).

In one data set the target is Cathepsin B (Homo sapiens, UniProt P07858). Description: Inhibitory constant against human cathepsin B using Boc-Leu-Lys-Arg-AMC substrate.
Another data set concerns the target Procathepsin L (Homo sapiens, UniProt P07711). Description: Inhibitory constant against human cathepsin L using Z-Phe-Arg-AMC substrate. In short, it runs like this: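 Recombinant human cathepsin L at 500 pM in 50 mM MES pH 5.5, 2.5 mM DTT, 2.5 mM EDTA, 10% DMSO. Enzyme preincubated with inhibitor (8 concentrations) 30 min at 21–24 °C. Reaction started with 10 μM Z-Phe-Arg-AMC; AMC fluorescence (ex 355/em 460 nm) over first ~5 min. Ki(app) fitted with Morrison tight-binding model.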

The target of the next data set is Cathepsin S (Homo sapiens, UniProt P25774). Description: Inhibitory constant against human cathepsin S using Z-Val-Val-Arg-AMC substrate. In short, it runs like this: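 Recombinant human cathepsin S at 500 pM in 50 mM MES pH 6.5, 2.5 mM β-mercaptoethanol, 2.5 mM EDTA, 100 mM NaCl, 0.001% BSA, 10% DMSO. 30 min enzyme–inhibitor preincubation at 21–24 °C, 8 inhibitor concentrations. Started with 60 μM Z-Val-Val-Arg-AMC; initial rates by AMC fluorescence (ex 355/em 460). Ki(app) by Morrison tight-binding fit.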

Another data set deals with Osteoclast. Briefly: In vitro bone resorption in isolated rabbit osteoclasts. It counts as functional, cell-based. Conditions: Oryctolagus cuniculus. In outline:
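Bovine bone degraded by isolated rabbit osteoclasts; collagen degradation read by ELISA. 8-point dose–response curves; IC50 derived.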

Data set [1] can be described thus: Plasma clearance in rat administered with 0.5 mg/kg, iv. It counts as ADME, organism-based. Also noted: dose 0.5 mg/kg, route intravenous. In outline: (§1)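 Rats, three per study, cassette iv dosing of up to four compounds. Formulation DMSO (<20%), PEG 400 (<20%) and water at 0.5 mg/mL per compound, given at 1 mL/kg for 0.5 mg/kg per compound.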
A short description of data set [2]: Volume of distribution in rat administered with 0.5 mg/kg, iv. The class given is ADME, organism-based. More on the design: dose 0.5 mg/kg, route intravenous. As to conditions: in vivo, read-out: Vss. In outline:
as §1

Data set [3] has as its system Rattus norvegicus. Briefly: Mean residence time in rat administered with 0.5 mg/kg, iv. The class given is functional, organism-based. Also noted: dose 0.5 mg/kg. In outline:
as §1

For data set [4], the system named is Rattus norvegicus. Description: Terminal half-life in rat administered with 0.5 mg/kg, iv. More on the design: dose 0.5 mg/kg. The class given is functional, organism-based. In outline: as §1
Data set [5] is described as follows: Maximum concentration in rat administered with 0.5 mg/kg, iv. The class given is ADME, organism-based. More on the design: dose 0.5 mg/kg, route intravenous. As to conditions: in vivo.
The target in data set [6] is Cathepsin K (Homo sapiens) (UniProt P43235). Briefly: Inhibitory constant against human cathepsin K using Z-Phe-Arg-AMC substrate.
For data set [7], the system named is Rattus norvegicus. Description: Oral bioavailability in rat. The class given is functional, organism-based. In short, it runs like this: (§2)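 Single-compound rat PK: 0.5 mg/kg iv and 10 mg/kg oral. Bioavailability from oral versus iv exposure.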
The nature of data set [8]: Maximum concentration in rat administered with 10 mg/kg, po. The class given is ADME, organism-based. More on the design: dose 10 mg/kg, route oral. Conditions: in vivo. In outline: as §2
The species entered for data set [9] is Rattus norvegicus. Description: Terminal half-life in rat. The class given is functional, organism-based.

The structures appear in SMILES notation.

Procathepsin L, sequence (P07711 whole entry): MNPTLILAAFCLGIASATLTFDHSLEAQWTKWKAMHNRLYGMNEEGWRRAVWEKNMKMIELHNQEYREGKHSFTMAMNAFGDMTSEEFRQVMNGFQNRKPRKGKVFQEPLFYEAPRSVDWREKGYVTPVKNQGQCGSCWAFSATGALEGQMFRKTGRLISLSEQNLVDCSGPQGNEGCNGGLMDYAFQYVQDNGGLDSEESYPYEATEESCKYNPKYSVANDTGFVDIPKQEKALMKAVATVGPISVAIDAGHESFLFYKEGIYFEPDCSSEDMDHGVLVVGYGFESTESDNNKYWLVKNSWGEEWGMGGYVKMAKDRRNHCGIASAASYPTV
Cathepsin S, sequence (P25774 whole entry): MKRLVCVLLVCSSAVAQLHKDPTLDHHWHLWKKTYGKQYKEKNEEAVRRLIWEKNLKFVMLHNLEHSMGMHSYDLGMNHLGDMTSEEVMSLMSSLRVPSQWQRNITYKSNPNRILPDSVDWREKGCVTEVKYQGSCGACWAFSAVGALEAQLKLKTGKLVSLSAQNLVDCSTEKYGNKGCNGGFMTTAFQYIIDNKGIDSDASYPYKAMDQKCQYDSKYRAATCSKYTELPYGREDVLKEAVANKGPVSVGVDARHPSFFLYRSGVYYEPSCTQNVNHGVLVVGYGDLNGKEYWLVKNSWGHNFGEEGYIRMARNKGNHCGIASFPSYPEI

Take `N#CCNC(=O)C1(NC(=O)c2ccc(-c3ccc(S(=O)(=O)N4CCN(CC(F)(F)F)CC4)cc3)cc2)CCCCC1`: the Ki on Cathepsin B (read-out: Ki app) was 56000 nM; on Procathepsin L (read-out: Ki app), 540 nM; on Cathepsin S (read-out: Ki app) it was 5500 nM; in data set [6] (read-out: Ki app), 6.1 nM. Besides, the IC50 in the data set with Osteoclast stood at 320 nM. Moreover, the clearance in data set [1] worked out at 40 mL/min/kg. The Vd in data set [2] was 1.55 L/kg. Also, the MRT in the data set with Rattus norvegicus [3] turned out to be 0.65 h. This compound also came in with a T1/2 in the data set with Rattus norvegicus [4] of 0.767 h. The compound further came in with a Cmax in data set [5] of 1200 nM.
For `N#CCNC(=O)C1(NC(=O)c2ccc(-c3ccc(OC4CCN(CCO)CC4)cc3)cc2)CCCCC1`, the Ki on Cathepsin B (read-out: Ki app) is 640 nM; at Procathepsin L (read-out: Ki app) it was 9100 nM; on Cathepsin S (read-out: Ki app), 16000 nM; in data set [6] (read-out: Ki app), below 0.25 nM. Besides, the IC50 with Osteoclast came to 59 nM. The same compound came in with a clearance in [1] of 231 mL/min/kg. In addition, in data set [2], the Vd worked out at 25.3 L/kg. The same compound came in with an MRT in the data set on Rattus norvegicus [3] of 1.83 h. In addition, the T1/2 with Rattus norvegicus [4] came to 2.05 h. Further, the Cmax in [5] worked out at 220 nM.
For `N#CCNC(=O)C1(NC(=O)c2ccc(-c3csc(N4CCC(N5CCOCC5)CC4)n3)cc2)CCCCC1`, the Ki at Cathepsin B (read-out: Ki app) is 670 nM; on Procathepsin L (read-out: Ki app) it was 16000 nM; at Cathepsin S (read-out: Ki app), 6400 nM; in data set [6] (read-out: Ki app), below 0.25 nM. For the same compound, half-maximal inhibition with Osteoclast (IC50) was put at 3 nM. Further, the bioavailability with Rattus norvegicus [7] was 48%. Further, the highest level in [8] (Cmax) was 1700 nM. Besides, in the data set listed under Rattus norvegicus [9], the T1/2 worked out at 5.33 h.
Turning to `N#CCNC(=O)C1(NC(=O)c2ccc(-c3csc(N4CCC(N5CCCCC5)CC4)n3)cc2)CCCCC1`, the Ki was determined as 690 nM at Cathepsin B (read-out: Ki app), 8800 nM at Procathepsin L (read-out: Ki app), 42000 nM on Cathepsin S (read-out: Ki app) and 0.45 nM in data set [6] (read-out: Ki app). In the data set with Osteoclast, the IC50 was found to be 3 nM. Further, the bioavailability in the data set on Rattus norvegicus [7] was found to be 35%. In [8], this compound registered a maximum concentration (Cmax) of 360 nM. Moreover, the T1/2 in the data set filed under Rattus norvegicus [9] worked out at 3.35 h.
In the case of `CN1CCCC(Oc2ccc(-c3ccc(C(=O)NC4(C(=O)NCC#N)CCCCC4)cc3)cc2)C1` (stereo not given), the Ki on Cathepsin B (read-out: Ki app) was determined as 870 nM; on Procathepsin L (read-out: Ki app), 2300 nM; on Cathepsin S (read-out: Ki app), 13000 nM; in data set [6] (read-out: Ki app), 0.67 nM. In the data set with Osteoclast, this compound had an IC50 of 10 nM. Also, in [1], the clearance amounted to 104 mL/min/kg. The Vd in data set [2] turned out to be 8.46 L/kg. In the data set with Rattus norvegicus [3], this compound displayed an MRT of 1.35 h. Further, in the data set with Rattus norvegicus [4], the T1/2 came out at 1.5 h. This compound came in with a Cmax in data set [5] of 250 nM.
As to `N#CCNC(=O)C1(NC(=O)c2ccc(-c3csc(OC4CCNCC4)n3)cc2)CCCCC1`, the Ki at Cathepsin B (read-out: Ki app) is 740 nM; at Procathepsin L (read-out: Ki app), 11000 nM; on Cathepsin S (read-out: Ki app) it was 68000 nM; in data set [6] (read-out: Ki app) it was 0.57 nM. In the data set with Osteoclast, this compound registered an IC50 of 43 nM. In the data set with Rattus norvegicus [3], this compound came in with an MRT of 1.23 h. In addition, the T1/2 in the data set on Rattus norvegicus [4] is 2.53 h. This compound also had a Cmax in [5] of 1400 nM.
Regarding `CC(C)(C)NC1CCN(c2ccc(-c3ccc(C(=O)NC4(C(=O)NCC#N)CCCCC4)cc3)cc2)CC1`, the Ki is 76000 nM on Cathepsin B (read-out: Ki), 1600 nM at Procathepsin L (read-out: Ki), 3900 nM at Cathepsin S (read-out: Ki) and below 0.25 nM in data set [6] (read-out: Ki). The IC50 in the data set with Osteoclast stood at 40 nM. The compound further came in with a clearance in data set [1] of 84 mL/min/kg. In addition, the Vd in data set [2] was determined as 10.7 L/kg. Besides, the MRT in the data set with Rattus norvegicus [3] came to 2.17 h. Also, the T1/2 in the data set with Rattus norvegicus [4] turned out to be 1.93 h. The Cmax in data set [5] was 360 nM.
Take `N#CCNC(=O)C1(NC(=O)c2ccc(-c3ccc(C4(F)CCNCC4)cc3)cc2)CCCCC1`: the Ki on Cathepsin B (read-out: Ki app) is 280 nM; at Procathepsin L (read-out: Ki app) it was 900 nM; on Cathepsin S (read-out: Ki app), 7900 nM; in data set [6] (read-out: Ki app) it was below 0.25 nM. Besides, the IC50 in the data set on Osteoclast came out at 35 nM. This compound had a clearance in data set [1] of 37 mL/min/kg. For the same compound, in [2], the Vd amounted to 1.76 L/kg. This compound also returned an MRT in the data set with Rattus norvegicus [3] of 0.8 h. Further, the T1/2 with Rattus norvegicus [4] turned out to be 0.783 h. In addition, the peak level in data set [5] (Cmax) was 660 nM.
With `CC(C)NC1CCN(c2nc(-c3ccc(C(=O)NC4(C(=O)NCC#N)CCCCC4)cc3)cs2)CC1`, the Ki on Cathepsin B (read-out: Ki app) is 760 nM; on Procathepsin L (read-out: Ki app), 12000 nM; at Cathepsin S (read-out: Ki app), 33000 nM; in [6] (read-out: Ki app), 0.59 nM. Also, the half-inhibitory concentration (IC50) in the data set on Osteoclast is 19 nM. This compound registered an MRT in the data set with Rattus norvegicus [3] of 2.42 h. In the data set with Rattus norvegicus [4], the T1/2 came out at 2.55 h. For the same compound, in data set [5], the peak level (Cmax) was 660 nM.
Consider `N#CCNC(=O)C1(NC(=O)c2ccc(-c3csc(N4CCOCC4)n3)cc2)CCCCC1`, for which the Ki is 3100 nM at Cathepsin B (read-out: Ki app), 74000 nM on Procathepsin L (read-out: Ki app), 13000 nM on Cathepsin S (read-out: Ki app) and 2.3 nM in data set [6] (read-out: Ki app). Further, it took 35 nM to reach half-maximal inhibition in the data set with Osteoclast (IC50). In addition, the MRT in the data set with Rattus norvegicus [3] was determined as 0.467 h. In the data set with Rattus norvegicus [4], the T1/2 was 0.483 h. The Cmax in [5] was 1400 nM.

By IC50 is commonly meant the concentration needed to halve the response being measured. The low end stands for greater potency in that assay, the high end for weaker potency in that assay. What is called clearance is a measure of how efficiently the substance is removed, as volume per time. For orientation: Cmax means the maximum level reached in the sampled fluid or tissue.
